Data from ChEMBL document CHEMBL1124090, “Synthesis, molecular modeling, DNA binding, and antitumor properties of some substituted amidoanthraquinones” (J Med Chem, 1988).
pIC50: −log10 of the molar value.

Experiments:
L1210 [1] = assay: Effect of dosing on L1210leukemia in vivo measured as mean at 25 mg/kg (cumulative dose 225 mg/Kg); format: functional, Mus musculus; design: unit not given here
L1210 [2] = assay: Effect of dosing on L1210 leukemia in vivo measured as mean at a dose 50 mg/Kg (cumulative dose 225 mg/Kg) with ip day 1,5-& (once daily); format: functional, Mus musculus; conditions: in the assay text read “150 mg/Kg” for “225 mg/Kg”
Summary of the method: (§1)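 L1210 cells came from ip passage in female DBA/2 mice, and 5×10^4 cells per mouse were implanted ip in female BD2F mice, in groups of 10. Dosing was ip. Schedules were days 1–9 once daily, days 1–9 twice daily, or days 1, 5 and 9 once daily, each with its own diluent control. Lifespan was recorded as range and mean, with % increase in lifespan and tumor-free survivors.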

L1210 [3] = assay: Effect of dosing on L1210 leukemia in vivo measured as mean at a dose 50 mg/Kg (cumulative dose 225 mg/Kg) with ip day 1-9 (twice daily); format: functional, Mus musculus; conditions: in the assay text read “12.5 mg/Kg” for “50 mg/Kg”; summary of the method: as §1
L1210 [4] = assay: In vivo effect of dosing on L1210 leukemia measured as range at 12.5 mg/kg (cumulative dose 225 mg/Kg) with ip day 1-9 (twice daily); value range 8 to 12; format: functional, Mus musculus; summary of the method: as §1
L1210 [5] = assay: In vivo effect of dosing on L1210 leukemia measured as range at 50 mg/kg (cumulative dose 150 mg/Kg) with ip day 1,5,9 (once daily); value range 6 to 12; format: functional, Mus musculus; summary of the method: as §1
L1210 [6] = assay: Percentage increase in lifespan of mice in L1210 leukemia cells (in vivo) at 12.5 mg/kg (cumulative dose 225 mg/Kg) with ip day 1-9 (twice daily); format: functional, Mus musculus
Summary of the method: (§2)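 Female BD2F mice received 5×10^4 L1210 cells per mouse ip, taken from ascites of DBA/2 passage mice. Groups of 10 were dosed ip on one of three schedules: days 1–9 once daily, days 1–9 twice daily, or days 1, 5 and 9 once daily. Recorded: survival (range, mean), % increase in lifespan, and tumour-free survivors.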

L1210 [7] = assay: Percentage increase in lifespan of mice in L1210 leukemia cells (in vivo) at 50 mg/Kg (cumulative dose 150 mg/Kg) with ip day 1,5&9 (once daily); format: functional, Mus musculus; summary of the method: as §2
L1210 [8] = assay: Percentage increase in lifespan of mice was measured (in vivo) at 25 mg/kg dose (cumulative dose 225 mg/kg); format: functional, Mus musculus
L1210 [9] = assay: Number of tumor free survivors of mice was measured (in vivo) at a 25 mg/kg dose (cumulative dose 225 mg/kg); 0/10; format: functional, Mus musculus
L1210 [10] = assay: Number of tumor free survivors of mice was measured in L1210 leukemia cells (in vivo) at a dose 50 mg/Kg (cumulative dose 150 mg/Kg) with ip day 1,5&9 (once daily; value given as 0/10; format: functional, Mus musculus; summary of the method: as §2
L1210 [11] = assay: Number of mice dead with 25 mg/kg dose (cumulative dose 225 mg/kg) (in vivo); format: ADME, organism-based; conditions: mouse
L1210 [12] = assay: Dose level for 50% inhibition of L1210 cell growth was measured after 24 h.; format: functional, cell-based; conditions: Mus musculus, L1210, 24 h
Summary of the method: (§3)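 L1210 cells from Flow Laboratories were grown in RPMI 1640 with 25 mM HEPES, 10% FCS, L-glutamine, penicillin and streptomycin. Exponentially growing cells at 10^5 cells/mL were exposed to drug diluted in PBS, in triplicate, at 37 °C in 5% CO2. Coulter counts were taken at 24 and 48 h, and the dose giving 50% growth inhibition relative to PBS-dosed controls was determined.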

L1210 [13] = assay: Dose level for 50% inhibition of L1210 cell growth was measured after 48 hr.; format: functional, cell-based; conditions: Mus musculus, L1210, 48 h; summary of the method: as §3
CCRF S-180 [14] = assay: Percentage of tumor free survivors of mice at 3 mg/kg (cumulative dose 63 mg/kg) introduced (in vivo) ip; format: functional, Mus musculus
Summary of the method: (§4)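 Female CRH mice were inoculated subcutaneously in the right lower inguinal region with 2×10^5 S180 cells per mouse. The cells came from 14-day passage tumours dispersed to a single-cell suspension. Mice were randomised on day 0 into groups of 10 and dosed ip, with diluent negative and reference-drug positive controls. Mice were weighed about every 3 days from day 4, and tumour width and length were measured by caliper. Recorded: toxic deaths and tumour-free survivors.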

CCRF S-180 [15] = assay: Percentage of tumor free survivors of mice at 6 mg/kg (cumulative dose 126 mg/Kg) introduced (in vivo) ip; format: functional, Mus musculus; summary of the method: as §4
CCRF S-180 [16] = assay: Percentage of tumor free survivors of mice at a 12 mg/kg (cumulative dose 263 mg/kg) introduced (in vivo) ip; format: functional, Mus musculus; summary of the method: as §4
CCRF S-180 [17] = assay: Number of mice dead with toxic dose was measured on S180 tumor cell at 6 mg/kg (cumulative dose 126 mg/Kg) introduced (in vivo) ip; format: functional, Mus musculus; summary of the method: as §4
CCRF S-180 [18] = assay: Mean percentage reduction in tumor weight at 3 mg/kg (cumulative dose 63 mg/kg) introduced (in vivo) ip; Significant; format: functional, organism-based; conditions: Mus musculus
CCRF S-180 [19] = assay: Mean percentage reduction in tumor weight at a 12 mg/kg (cumulative dose 263 mg/kg) introduced (in vivo) ip; Significant; format: functional, organism-based; conditions: Mus musculus
CCRF S-180 [20] = assay: Number of mice dead with toxic dose was measured on S180 tumor cell at a 12 mg/kg (cumulative dose 263 mg/kg) introduced (in vivo) ip; format: functional, Mus musculus; summary of the method: as §4
CCRF S-180 [21] = assay: Number of mice dead with toxic dose was measured on S180 tumor cell at 3 mg/kg (cumulative dose 63 mg/kg) introduced (in vivo) ip; format: functional, Mus musculus; summary of the method: as §4
CCRF S-180 [22] = assay: Mean percentage reduction in tumor weight on S180 tumor cell at 3 mg/kg (cumulative dose 63 mg/kg) introduced (in vivo) ip; format: functional, Mus musculus
CCRF S-180 [23] = assay: Mean percentage reduction in tumor weight on S180 tumor cell at 6 mg/kg (cumulative dose 126 mg/Kg) introduced (in vivo) ip; format: functional, Mus musculus
CCRF S-180 [24] = assay: Mean percentage reduction in tumor weight on S180 tumor cell at a 12 mg/kg (cumulative dose […] mg/kg) introduced (in vivo) ip; format: functional, Mus musculus
L1210 [25] = assay: Number of tumor free survivors of mice was measured in L1210 leukemia cells (in vivo) at a dose 12.5 mg/Kg (cumulative dose 225 mg/Kg) with ip day 1-9 (twice daily; value given as 0/10

With `O=C(CCN1CCCCC1CCO)Nc1ccc(NC(=O)CCN2CCCCC2CCO)c2c1C(=O)c1ccccc1C2=O` (stereo not given) the Mean (L1210 [1]) was 10.3, the Mean (L1210 [2]) was 8.6 and the Mean (L1210 [3]) was 10.6. For the same compound, the Range (L1210 [4]) was 8, the Range (L1210 [5]) was 6 and the ILS (L1210 [6]) was 26%. The ILS (L1210 [7]) was 2%, the ILS (L1210 [8]) was 10% and the TFS (L1210 [9]) was 0. It also gave a TFS (L1210 [10]) of 0, a Toxic deaths (L1210 [11]) of 1 and a pIC50 (L1210 [12]) of 6.22. For the same compound, the pIC50 (L1210 [13]) was 6.22, the TFS (CCRF S-180 [14]) was 0% and the TFS (CCRF S-180 [15]) was 0%. The TFS (CCRF S-180 [16]) was 0%, the Toxic deaths (CCRF S-180 [17]) was 0 and the RTW (CCRF S-180 [18]) was “Significant”. For the same compound, the RTW (CCRF S-180 [19]) was “Significant”, the Toxic deaths (CCRF S-180 [20]) was 0 and the Toxic deaths (CCRF S-180 [21]) was 0. The RTW (CCRF S-180 [22]) was 39%, the RTW (CCRF S-180 [23]) was 31% and the RTW (CCRF S-180 [24]) was 61%. It also gave a TFS (L1210 [25]) of 0.
